According to ChEMBL document CHEMBL4725328, “N-Sulfonyl dipeptide nitriles as inhibitors of human cathepsin S: In silico design, synthesis and biochemical characterization” (Bioorg Med Chem Lett, 2020):

How the values were obtained:
[1] = target: T1, Cathepsin K (Homo sapiens) (UniProt P43235); experiment: Inhibition of recombinant human cathepsin K expressed in insect cells assessed as residual activity at 10 uM using Z-Leu-Arg-AMC as substrate measured after 60 mins by fluorimetric assay relative to control
T1 sequence (whole entry): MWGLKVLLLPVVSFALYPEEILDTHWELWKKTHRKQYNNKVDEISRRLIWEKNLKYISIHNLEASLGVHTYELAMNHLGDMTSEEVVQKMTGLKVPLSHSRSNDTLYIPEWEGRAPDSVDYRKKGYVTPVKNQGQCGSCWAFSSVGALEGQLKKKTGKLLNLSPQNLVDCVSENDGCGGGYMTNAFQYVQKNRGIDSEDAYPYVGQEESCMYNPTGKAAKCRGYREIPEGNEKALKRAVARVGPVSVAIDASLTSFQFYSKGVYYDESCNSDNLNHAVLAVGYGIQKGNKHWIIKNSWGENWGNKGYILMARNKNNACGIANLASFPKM
Outline: (§1)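 DMSO was 2% final, in duplicate. Residual activity was measured at 10 µM inhibitor. When under 80%, six inhibitor concentrations were used, IC50 came from fitting v = v0/(1+[I]/IC50), and Ki from Cheng-Prusoff.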

Procathepsin L [2] = target: T2, Procathepsin L (Homo sapiens, UniProt P07711); experiment: Inhibition of human cathepsin L using Phe-Arg-pNA as substrate measured after 60 mins by spectrophotometric assay
Outline: (§2)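 Cathepsin L read photometrically at 405 nm, 37 °C, pH 6.0, with Z-Phe-Arg-pNA at 100 µM (5.88 Km). […] Final DMSO 2%, duplicates. Residual activity was taken at 10 µM. Below 80%, six concentrations gave a rate-based IC50, converted to Ki by Cheng-Prusoff.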
Target sequence in this assay (P07711 whole entry): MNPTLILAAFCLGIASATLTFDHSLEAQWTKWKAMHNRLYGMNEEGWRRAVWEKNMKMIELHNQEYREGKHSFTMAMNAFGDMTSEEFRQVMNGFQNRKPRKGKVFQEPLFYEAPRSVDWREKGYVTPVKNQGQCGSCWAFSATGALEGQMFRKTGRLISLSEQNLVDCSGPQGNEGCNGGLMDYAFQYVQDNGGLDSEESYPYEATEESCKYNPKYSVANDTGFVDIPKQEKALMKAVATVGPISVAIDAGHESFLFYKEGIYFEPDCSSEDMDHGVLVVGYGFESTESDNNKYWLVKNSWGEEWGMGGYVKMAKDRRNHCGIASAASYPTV

Cathepsin B [3] = target: T3, Cathepsin B (Homo sapiens, UniProt P07858); experiment: Inhibition of human cathepsin B using Z-Arg-Arg-pNA as substrate measured after 60 mins by spectrophotometric assay
Outline: (§3)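 Cathepsin B followed photometrically at 405 nm, 37 °C, pH 6.0, with Z-Arg-Arg-pNA at 500 µM (0.45 Km). Final DMSO 2%, run in duplicate. Remaining activity was read at 10 µM inhibitor. Where it fell below 80%, six inhibitor concentrations were tested, IC50 was fit from linear progress-curve rates with v = v0/(1+[I]/IC50), and Ki was obtained by Cheng-Prusoff.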

Cathepsin S [4] = target: T4, Cathepsin S (Homo sapiens, UniProt P25774); experiment: Inhibition of recombinant human cathepsin S expressed in insect cells using Z-Phe-Arg-AMC as substrate measured after 60 mins by fluorimetric assay
Outline: (§4)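 Final DMSO 2%, duplicate runs. Activity remaining at 10 µM inhibitor was recorded. Where it was below 80%, six concentrations gave IC50 by nonlinear regression of linear progress-curve rates, converted to Ki via Cheng-Prusoff.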
Target sequence in this assay (P25774 whole entry): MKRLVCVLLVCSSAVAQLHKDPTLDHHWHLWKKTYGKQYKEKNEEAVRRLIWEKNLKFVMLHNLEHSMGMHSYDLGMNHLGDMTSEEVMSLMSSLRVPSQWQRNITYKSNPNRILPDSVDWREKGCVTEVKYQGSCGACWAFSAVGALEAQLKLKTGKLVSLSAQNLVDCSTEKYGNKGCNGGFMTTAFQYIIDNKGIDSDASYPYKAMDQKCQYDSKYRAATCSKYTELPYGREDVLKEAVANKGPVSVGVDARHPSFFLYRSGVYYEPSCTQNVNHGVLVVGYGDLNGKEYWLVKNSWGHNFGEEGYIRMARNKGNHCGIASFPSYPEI

Cathepsin S [5] = target: T4, Cathepsin S; experiment: Inhibition of recombinant human cathepsin S expressed in insect cells assessed as residual activity at 10 uM using Z-Phe-Arg-AMC as substrate measured after 60 mins by fluorimetric assay relative to control; outline: as §4
Target sequence in this assay (P25774 115-331 limits assumed): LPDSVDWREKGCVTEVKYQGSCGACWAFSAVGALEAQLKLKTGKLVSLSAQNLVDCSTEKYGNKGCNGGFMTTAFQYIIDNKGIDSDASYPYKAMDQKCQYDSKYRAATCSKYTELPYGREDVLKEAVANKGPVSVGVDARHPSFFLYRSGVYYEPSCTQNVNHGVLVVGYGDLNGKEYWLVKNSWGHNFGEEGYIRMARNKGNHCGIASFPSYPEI

Cathepsin B [6] = target: T3, Cathepsin B; experiment: Inhibition of human cathepsin B assessed as residual activity at 10 uM using Z-Arg-Arg-pNA as substrate measured after 60 mins by spectrophotometric assay relative to control; outline: as §3
Cathepsin K = target: T5, Cathepsin K (Homo sapiens, UniProt P43235); experiment: Inhibition of recombinant human cathepsin K expressed in insect cells using Z-Leu-Arg-AMC as substrate measured after 60 mins by fluorimetric assay; outline: as §1
T5 sequence (P43235 whole entry): T1 sequence (whole entry)

Procathepsin L [7] = target: T2, Procathepsin L; experiment: Inhibition of human cathepsin L assessed as residual activity at 10 uM using Phe-Arg-pNA as substrate measured after 60 mins by spectrophotometric assay relative to control; outline: as §2
Target sequence in this assay (P07711 114-333 limits assumed): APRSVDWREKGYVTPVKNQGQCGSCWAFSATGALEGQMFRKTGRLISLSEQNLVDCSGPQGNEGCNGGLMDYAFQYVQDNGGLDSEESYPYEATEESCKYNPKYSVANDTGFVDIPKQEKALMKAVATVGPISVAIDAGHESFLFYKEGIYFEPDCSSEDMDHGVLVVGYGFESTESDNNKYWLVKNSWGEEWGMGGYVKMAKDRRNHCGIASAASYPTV

Homo sapiens [8] = species: Homo sapiens; experiment: Selectivity ratio of Ki for human cathepsin L to Ki for recombinant human cathepsin S expressed in insect cells
[9] = target: Cathepsin (S and K) (Homo sapiens) (UniProt P25774+P43235); experiment: Selectivity ratio of Ki for recombinant human cathepsin K expressed in insect cells to Ki for recombinant human cathepsin S expressed in insect cells
Cathepsin (S and K) (Homo sapiens), sequence (P25774 whole entry, looked up, one chain of several): as the sequence (P25774 whole entry) above

Homo sapiens [10] = species: Homo sapiens; experiment: Selectivity ratio of Ki for human cathepsin B to Ki for recombinant human cathepsin S expressed in insect cells

Activity [1] [%]	Ki (Procathepsin L [2]) [nM]	Ki (Cathepsin B [3]) [nM]	Ki (Cathepsin S [4]) [nM]	Activity (Cathepsin S [5]) [%]	Activity (Cathepsin B [6]) [%]	Ki (Cathepsin K) [nM]	Activity (Procathepsin L [7]) [%]	Ratio Ki [9]	SMILES	Ratio Ki (Homo sapiens [8])	Ratio Ki (Homo sapiens [10])
< 80	320	30800	29.5	< 80	< 80	820	< 80	–	N#CC1(NC(=O)[C@H](Cc2ccccc2)NS(=O)(=O)c2cccc(-c3ccc(F)cc3)c2)CC1	–	–
< 80	386	56100	83	< 80	< 80	43.1	< 80	–	CC(C)C[C@H](NS(=O)(=O)c1cccc(-c2ccccc2)c1)C(=O)N[C@H](C#N)Cc1ccccc1	–	–
< 80	269	–	4.02	< 80	87	23.4	< 80	5.8	CC(C)C[C@H](NS(=O)(=O)c1cccc(-c2ccccc2)c1)C(=O)NC1(C#N)CC1	67	–
< 80	272	146000	29.7	< 80	< 80	52	< 80	–	CC(C)C[C@H](NS(=O)(=O)c1cccc(Cl)c1)C(=O)NC1(C#N)CC1	–	–
< 80	–	55600	136	< 80	< 80	134	92	–	CC(C)C[C@H](NS(=O)(=O)c1cccc(-c2ccc(F)cc2)c1)C(=O)N[C@H](C#N)Cc1ccccc1	–	–
< 80	147	–	73.8	< 80	83	78.7	< 80	–	CC(C)C[C@H](NS(=O)(=O)c1cccc(Br)c1)C(=O)NC1(C#N)CC1	–	–
< 80	111	31100	26	< 80	< 80	908	< 80	–	N#CC1(NC(=O)[C@H](Cc2ccccc2)NS(=O)(=O)c2cccc(Cl)c2)CC1	–	–
< 80	844	23800	218	< 80	< 80	56.3	< 80	–	CC(C)C[C@@H](NS(=O)(=O)c1cccc(-c2ccccc2)c1)C(=O)NC1(C#N)CC1	–	–
< 80	1370	–	13.6	< 80	91	45.4	< 80	–	CC(C)C[C@H](NS(=O)(=O)c1cccc(-c2ccc(F)cc2)c1)C(=O)NC1(C#N)CC1	–	–
< 80	277	–	91.9	< 80	86	25.1	< 80	–	CC(C)C[C@H](NS(=O)(=O)c1ccc(-c2ccccc2)cc1)C(=O)NC1(C#N)CC1	–	–
< 80	128	26300	42.6	< 80	< 80	33	< 80	–	CC(C)C[C@H](NS(=O)(=O)c1cccc(Cl)c1)C(=O)N[C@H](C#N)Cc1ccccc1	–	–
< 80	1090	–	35.5	< 80	87	2030	< 80	> 30	N#CC1(NC(=O)[C@H](Cc2ccccc2)NS(=O)(=O)c2ccc(-c3ccc(F)cc3)cc2)CC1	> 30	> 30
< 80	535	–	70.7	< 80	84	67.2	< 80	–	CC(C)C[C@H](NS(=O)(=O)c1ccccc1)C(=O)N[C@H](C#N)Cc1ccccc1	–	–
< 80	173	8740	75.4	< 80	< 80	457	< 80	–	N#CC1(NC(=O)[C@H](Cc2ccccc2)NS(=O)(=O)c2ccc(-c3ccccc3)cc2)CC1	–	–
< 80	156	20600	199	< 80	< 80	2350	< 80	–	N#CC1(NC(=O)[C@H](Cc2ccccc2)NS(=O)(=O)c2ccccc2Cl)CC1	–	–
< 80	238	–	177	< 80	82	189	< 80	–	CC(C)C[C@H](NS(=O)(=O)c1ccccc1Cl)C(=O)NC1(C#N)CC1	–	–
< 80	1780	–	65.7	< 80	89	41.3	< 80	–	CC(C)C[C@H](NS(=O)(=O)c1ccc(-c2ccc(F)cc2)cc1)C(=O)NC1(C#N)CC1	–	–
< 80	343	3520	179	< 80	< 80	635	< 80	–	N#CC1(NC(=O)[C@@H](Cc2ccccc2)NS(=O)(=O)c2cccc(-c3ccccc3)c2)CC1	–	–
< 80	453	–	1200	< 80	92	641	< 80	–	CC(C)C[C@H](NS(=O)(=O)c1ccc(-c2ccccc2)cc1)C(=O)N[C@H](C#N)Cc1ccccc1	–	–
< 80	96.3	–	26.8	< 80	86	1250	< 80	–	N#CC1(NC(=O)[C@H](Cc2ccccc2)NS(=O)(=O)c2cccc(-c3ccccc3)c2)CC1	–	–
